Test results: ChEMBL document CHEMBL4402567, “Structure-Activity Relationship Studies on Diversified Salicylamide Derivatives as Potent Inhibitors of Human Adenovirus Infection” (J Med Chem, 2020)

Key:
[1] = Selectivity index, ratio of CC50 for cytotoxicity against human A549 cells to IC50 for antiviral activity against Human adenovirus 5 infected in 293beta5 cells assessed as inhibition of plaque formation after 7 days; type: toxicity, cell-based; settings: read-out: Ratio CC50/IC50
[2] = Cytotoxicity against human A549 cells assessed as reduction in cell viability after 48 hrs by alamar blue assay; type: cell-based
Human adenovirus 5 [3] = assay: Antiviral activity against Human adenovirus 5 infected in 293beta5 cells assessed as inhibition of plaque formation incubated for 7 days by GFP reporter gene assay; type: functional, organism-based; settings: Human mastadenovirus C, 293beta5, 168 h
In short: (§1)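 HAdV5-GFP plaque assay in 293β5 cells at low MOI. Inhibition is expressed as percent of the infected control, with single-dose screening at 10 μM. Compounds giving >90% inhibition went on to IC50 determination. Values are means ± SD of triplicate samples from three independent experiments.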

Human adenovirus 5 [4] = assay: Antiviral activity against Human adenovirus 5 infected in 293beta5 cells assessed as inhibition of plaque formation at 10 uM incubated for 7 days by GFP reporter gene assay relative to control; type: functional; settings: Human mastadenovirus C, 293beta5, 168 h; in short: as §1

SMILES	selectivity ratio at 168 h [1]	CC50 at 48 h [2] [µM]	IC50 (Human adenovirus 5 [3]) [µM]	inhibition at 10 µM (Human adenovirus 5 [4]) [%]
O=C(N[C@@H](Cc1ccccc1)C(=O)Nc1cc(C(F)(F)F)cc(C(F)(F)F)c1)c1cc(Cl)ccc1O	44.9	17.9	0.4	–
C[C@H](NC(=O)c1cc(Cl)ccc1O)C(=O)Nc1ccc([N+](=O)[O-])cc1Cl	26	100	3.85	–
O=C(Nc1cc(F)cc(C(F)(F)F)c1)c1ccccc1O	15.2	16.3	1.07	–
CN(Cc1ccc(F)cc1)C(=O)c1cc(Cl)ccc1O	–	–	–	0
CC(C)[C@H](NC(=O)c1cc(Cl)ccc1O)C(=O)Nc1cc(F)cc(C(F)(F)F)c1	65.2	43	0.66	–
O=C(NCCc1ccc(F)cc1)c1cc(Cl)ccc1O	39.1	154	3.94	–
Cc1ccc(CNC(=O)c2cc(Cl)ccc2O)cc1	10.8	87.7	8.12	–
O=C(NCc1ccc(Cl)cc1Cl)c1cc(Cl)ccc1O	17.9	30.9	1.73	–
C[C@@H](NC(=O)c1cc(Cl)ccc1O)c1ccc(Cl)cc1	–	31.1	–	100
C[C@@H](NC(=O)c1cc(Cl)ccc1O)c1ccccc1	–	84.6	–	100
CC(C)[C@H](NC(=O)c1cc(Cl)ccc1O)C(=O)Nc1cc(C(F)(F)F)cc(C(F)(F)F)c1	77.4	30.9	0.4	–
O=C(NCc1ccc(C(F)(F)F)cc1)c1cc(Cl)ccc1O	9.2	23.9	2.59	–
CC(C)(C)OC(=O)CC[C@H](NC(=O)c1cc(Cl)ccc1O)C(=O)Nc1ccc([N+](=O)[O-])cc1Cl	34.2	22.9	0.67	–
CC(C)[C@H](NC(=O)c1cc(Cl)ccc1O)C(=O)Nc1ccc(F)c(F)c1	32.1	95	2.96	–
O=C(NCc1cc(F)cc(C(F)(F)F)c1)c1cc(Cl)ccc1O	15.1	36.3	2.4	–
CS(=O)(=O)Nc1ccc(Cl)cc1C(=O)NCC(=O)Nc1ccc([N+](=O)[O-])cc1Cl	14.6	141	9.65	–
Cc1ccc(O)c(C(=O)Nc2cc(F)cc(C(F)(F)F)c2)c1	23.3	15.2	0.65	–
O=C(NCc1ccc(Cl)cc1)c1cc(Cl)ccc1O	7.6	27.1	3.57	–
O=C(NCc1ccc(F)cc1Cl)c1cc(Cl)ccc1O	12.1	30.9	2.56	–
O=C(Nc1ccc([N+](=O)[O-])c(Cl)c1)c1cc(Cl)ccc1O	–	–	1	100
O=C(Cc1cc(Cl)ccc1O)Nc1cc(F)cc(C(F)(F)F)c1	4.8	23.7	4.92	–
O=C(N[C@@H](Cc1ccccc1)C(=O)Nc1ccc([N+](=O)[O-])cc1Cl)c1cc(Cl)ccc1O	–	15.2	7	100
O=C(NCc1ccc(C(F)(F)F)c(F)c1)c1cc(Cl)ccc1O	15.9	22.3	1.4	–
O=C(Nc1cc(F)cc(C(F)(F)F)c1)c1cccc(Cl)c1	6.9	38.6	5.61	–
O=C(NCc1ccc([N+](=O)[O-])cc1)c1cc(Cl)ccc1O	26.7	175	6.56	–
O=C(NCc1ccc(C(F)(F)F)cc1F)c1cc(Cl)ccc1O	34.6	45.6	1.32	–
O=C(Cc1cc(Cl)ccc1O)Nc1ccc([N+](=O)[O-])cc1Cl	–	–	–	0
